# Experimental data gathered from unrelated publications.
# Each line is one published result; the experiments were not run side by side.
# Target: Dual specificity protein kinase CLK1 (CLK1, Homo sapiens, UniProt P49759)
SMILES,read-out,action,technique,tested at,measurement,result
CCN(CC)CCNC(=O)c1c(C)[nH]c(/C=C2\C(=O)Nc3ccc(F)cc32)c1C,cell-free assay,,,0.5 µM,remaining signal,23.3%
CC(C)(C)c1nc2c(s1)c1nc(N)ncc1c1ccc(NS(=O)(=O)c3c(F)cccc3F)c(F)c12,enzyme activity,inhibitor,radiometric,1 µM,remaining activity,91%
COc1cc2ncnc(Nc3ccc(Oc4ccccc4)c(C)c3C)c2cc1OC,enzyme activity,inhibitor,,1 µM,inhibition,3%
CCCS(=O)(=O)Nc1ccc(F)c(C(=O)c2c[nH]c3ncc(-c4ccc(Cl)cc4)cc23)c1F,enzyme activity,inhibitor,,1 µM,inhibition,< 10%
CC(=O)N1CCC(c2ccc(C(=O)NC(=N)N)cc2C(F)(F)F)CC1,cell-free assay,,competition with immobilised ligand,1 µM,remaining binding,100%
Cn1cncc1C1=CN(c2ncnc3[nH]cnc23)CCS1,enzyme activity,inhibitor,radiometric,2 µM,inhibition,97.3%
CNCc1ccccc1-c1csc([C@@H](C)Nc2nc(C)nc3cc(OC)c(OC)cc23)c1,cell-free assay,,competition with immobilised ligand,1 µM,remaining binding,98%
CC(C)(O)[C@H]1CC[C@H](Nc2ccc3ncc(-c4cccc(C(F)(F)F)c4)n3n2)CC1,enzyme activity,inhibitor,,1 µM,remaining activity,8.45%
Cc1ccc(NC(=O)c2ccc(C)c(C(F)(F)F)c2)cc1C#Cc1nn(C2CCC(O)CC2)c2ncnc(N)c12 (stereo not shown),cell-free assay,,,10 µM,remaining signal,64%
O=C(Nc1cnn(-c2csc(C(=O)NC3COC3)c2)c1)Nc1c(F)cccc1Cl,enzyme activity,inhibitor,,5 µM,remaining activity,74.9%
CNC(=O)Nc1ccc2c(c1)CC[C@@]21OC(=O)N(CC(=O)N(Cc2ccc(F)cc2)[C@@H](C)C(F)(F)F)C1=O,cell-free assay,,competition with immobilised ligand,1 µM,remaining binding,69%
Oc1cccc(-c2nc(N3CCOCC3)c3oc4ncccc4c3n2)c1,cell-free assay,,,0.5 µM,remaining signal,85.2%
COc1cc(-c2cc(-c3ccc(N4CCNCC4)cc3)cnc2C)cc(OC)c1OC,enzyme activity,inhibitor,,0.1 µM,inhibition,1%
Cc1nc(Cc2cccc(C(F)(F)F)c2)sc1-c1ccc(C(N)=O)nc1,cell-free assay,,competition with immobilised ligand,1 µM,remaining binding,83%
O=C1NC(=O)c2cc(Nc3ccc(F)cc3)c(Nc3ccc(F)cc3)cc21,cell-free assay,,,0.5 µM,remaining signal,102%
COc1cc2nccc(Oc3ccc(NC(=O)Nc4ccc(F)cc4F)c(F)c3)c2cc1OC,thermal stability,,DSF,10 µM,ΔTm,5 to 10 °C
C#Cc1cccc(Nc2ncnc3cc(OCCOC)c(OCCOC)cc23)c1,cell-free assay,,,0.5 µM,remaining signal,107%
CN1CC(Oc2cnc(C#N)cc2-c2ccn3nc(NC(=O)C4CC4)cc3c2)C1,enzyme activity,inhibitor,,1 µM,inhibition,-3%
O=C(O)[C@H]1[C@H](Cn2nnc3ccccc3c2=O)CC[C@@H]1C(=O)c1ccc(OCCC2CCOCC2)cc1,cell-free assay,,competition with immobilised ligand,1 µM,remaining binding,98%
Cc1sc(C(=O)NC2COC2)cc1-n1cc(NC(=O)Nc2c(F)cccc2Cl)cn1,enzyme activity,inhibitor,,10 µM,remaining activity,98.4%
O=C(NC[C@@H]1[C@H]2CN(C(=O)OCc3cc(C(F)(F)F)cc(C(F)(F)F)c3)C[C@@H]12)c1ccc2[nH]nnc2c1,cell-free assay,,competition with immobilised ligand,1 µM,remaining binding,87%
Cc1cnc(NC2CCOCC2)nc1-n1cnc(C(=O)NC(CN)c2cc(F)cc(Cl)c2)c1 (stereo not shown),enzyme activity,inhibitor,radiometric,1 µM,remaining activity,62%
